From ChEMBL document CHEMBL1133514, “Activation mechanisms of nucleoside phosphoramidate prodrugs” (J Med Chem, 2000)

Experiments:
[1] = Rate constants determined using 31P NMR Kinetics experiments at 37 degrees Centigrade; assay type: ADME
Summary of the method: (§1)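 Compound (0.015-0.076 mmol) dissolved in about 90 µL CH3CN or THF, then diluted to 0.50 mL with 0.1-0.4 M cacodylate or acetate buffer; pH 7.4 target (7.0-8.0 accepted), 37 °C. Monitored by 31P NMR every 2.5 min for 30 min, then every 5 min; relative peak areas fitted by least squares to first-order kinetics to give rate constants and t1/2.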

[2] = Half-life period for the compound was determined; assay type: ADME; summary of the method: as §1

SMILES | K [1] [min⁻¹] | half-life [2] [min]
O=P(O)(OCC1CCCO1)On1nnc2ccccc21 (centres undefined) | 0.011 | 61
COP(=O)(OCC1CCCO1)N(C)CCO (centres undefined) | 0.43 | 1.6
CN(CCBr)P(=O)(OCC1CCCO1)On1nnc2ccccc21 (centres undefined) | 0.094 | 7.4
Cc1cn([C@H]2C[C@H](O)[C@@H](COP(=O)(On3nnc4ccccc43)N(C)CCBr)O2)c(=O)[nH]c1=O (some centres undefined) | 0.15 | 4.7
CCN(CC)CC.Cc1cn([C@H]2C[C@H](O)[C@@H](COP(=O)(O)N(C)CCBr)O2)c(=O)[nH]c1=O | 0.19 | 3.7
Cc1cn([C@H]2C[C@H](O)[C@@H](COP(=O)(O)On3nnc4ccccc43)O2)c(=O)[nH]c1=O | 0.0042 | 164
Cc1cn([C@H]2C[C@H](O)[C@@H](COP(=O)(O)N(C)CCBr)O2)c(=O)[nH]c1=O | 0.2 | 3.4
